# Shown are actives, neighbours in structure and some others; about 1.7% of the full set was active somewhere.
# NS3 helicase inh: blocks Hepatitis C virus NS3 helicase unwinding. NS3 helicase DNA unwinding, Cy5 molecular beacon fluorescence. 290,000 compounds, 0.56% hits. inhibition, % at 10.9 µM;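 active means inhibition above the mean of all tested compounds plus 3 SD, set per campaign, cut at about 35% in these data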;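 further: 0% = DMSO wells and 100% = thioflavine S control wells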
#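 Measured by: Cy5 fluorescence, 0 and 60 min reads / Assay system: NS3 helicase fragment of HCV / Control set: low DMSO, high thioflavine S at 110 µM / Times: 1 h reaction at 25 °C, ATP-initiated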
# core dimer inh: HCV core protein dimerization inhibition | AID 1899 | TR-FRET GST/Flag-core106 dimerization, 1536-well | inhibition, % at 5 µM | 300,000 compounds, 0.33% hits;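 active means inhibition above the mean of all tested compounds plus 3 SD, set per screening campaign, cut at about 45% in these data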
#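 Material: Tagged HCV core106 pair (GST and Flag) | Amount: GST-core106 13.5 nM, Flag-core106 17 nM | Medium: KF-containing HEPES buffer, pH 7.45, DTT, CHAPS, BSA | Reagent: Eu donor and XL665 acceptor anti-tag antibodies | Schedule: 4 h at 22.5 °C | Technique: Time-resolved FRET, ex 340 nm, em 617 and 671 nm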
# EBV gp42 block: EBV gp42 inhibition; Fluorescence polarization binding assay, mP read-out; 220,000 compounds, 0.42% hits; AID 1085; inhibition, % (tested at 21.74 µM); Q1HVG2; in the data active means inhibition above about 50%
# Target sequence (Q1HVG2 whole entry, looked up): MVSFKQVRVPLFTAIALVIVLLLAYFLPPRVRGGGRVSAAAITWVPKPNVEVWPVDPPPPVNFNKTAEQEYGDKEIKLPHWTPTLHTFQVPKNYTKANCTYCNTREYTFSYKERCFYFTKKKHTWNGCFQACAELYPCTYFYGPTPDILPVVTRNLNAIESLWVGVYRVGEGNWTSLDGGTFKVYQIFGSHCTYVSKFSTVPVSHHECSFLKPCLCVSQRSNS
# ZTA counter: counter-screen for EBNA-1 inhibitors: inhibitors of Epstein-Barr virus ZTA. P03206. ZTA-DNA binding, fluorescence polarization. inhibition, % at 11 µM. 320,000 compounds, 0.15% hits. AID 2234; in the data active means inhibition above about 33%
# EBNA-1 inh: blocks EBNA-1 binding to DNA; EBNA-1 DNA binding, fluorescence polarization; inhibition, % at 14.8 µM; 300,000 compounds, 0.34% hits; AID 1950; in the data active means inhibition above about 28%
# MEX-5 binding: C. elegans MEX-5 TCR-2 RNA binding activity; Q9XUB2; MEX-5/FITC-TCR2 RNA binding, fluorescence polarization; stronger effect = lower value; activity score (negative = inhibition of binding), % at 10 µM; 300,000 compounds, 0.38% hits; AID 1832;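 active means inhibition past about -25% in most replicates, and total fluorescence under double the plate's negative control median, limit read from the data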;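 further: 0% = DMSO and -100% = 5 µM competing unlabeled TCR2 RNA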
# An asterisk follows results filed as active; ? = inconclusive; · = no result given; + = active, no number.
SMILES,NS3 helicase inh,core dimer inh,EBV gp42 block,ZTA counter,EBNA-1 inh,MEX-5 binding
COCCn1c(SCC(=O)Nc2ccccc2F)nc2c([nH]c3ccccc32)c1=O,7,10,·,15,0,-2
COc1ccc(/C=N\NC(=O)c2ccc(F)cc2)cc1COc1ccccc1C(N)=O,-3,7,·,-8,6,0
COc1ccc(OC)c2c1C(=O)c1ccccc1C2=O,-43,1,+,21,5,?
Cn1c(=O)c2[nH]c(N=NNc3ccccc3F)nc2n(C)c1=O,5,-12,-7,3,2,-34*
COc1cccc2cc(-c3ccccc3)c(=O)oc12,-2,-2,2,2,9,1
CN(C)S(=O)(=O)c1ccc(C(=O)OCC2CCCO2)cc1 (stereo unspecified),-12,·,·,·,·,0
Nc1ncnc(NNC(=O)CNC(=O)c2c(F)cccc2Cl)c1[N+](=O)[O-],-3,1,-6,-6,5,-66*
COc1ccc(-n2cccc2/C=C2\C(=N)N3N=C(C(C)C)SC3=NC2=O)cc1,25,24,6,3,8,0
Cc1ccc(-n2c(SCC(=O)O)nc3sc4c(c3c2=O)CCCC4)cc1,16,8,-5,2,-23,0
O=C(Nc1nc2ccccc2s1)c1cc(-c2ccco2)nc2ccccc12,33,24,-5,-8,3,-2
Cc1cc(C)c(OCC(=O)N2CC=C(c3ccccc3)CC2)c(C)c1,9,-2,·,3,-4,1
O=C(CSc1nc(=O)n2ccccc2n1)N1N=C(c2cccs2)CC1c1ccc(F)cc1 (stereo unspecified),·,9,·,-14,-10,0
CCCCN(Cc1ccco1)C(=O)C1CCCN(c2ncnc3c2nc2n3CCCCC2)C1 (stereo unspecified),4,7,·,-18,-8,1
Cc1ccc(S(=O)(=O)N2CCCC2C(=O)NCc2ccccc2Cl)cc1 (stereo unspecified),-6,0,·,6,1,4
CCOc1ccc2nc(N3C(=O)/C(=C/c4ccc(Cl)cc4)NC3=S)sc2c1,0,·,64*,·,·,-4
Cc1[nH]c(=O)[nH]c(=O)c1CSCC(=O)OCC(=O)Nc1ccccn1,8,-6,51*,3,3,-11
NC(=O)c1sc2nnc(-c3ccccc3)c(-c3ccccc3)c2c1N,1,-3,-6,2,5,-53*
CN(c1ccccc1)c1ccc(/C=C(\CCC(=O)O)c2nc3ccccc3s2)cc1[N+](=O)[O-],15,60*,7,1,13,1
O=C(CCN1C(=O)C2CC=C(Cl)CC2C1=O)N1CCCCC1 (stereo unspecified),9,-4,13,6,3,-41*
CCOC(=O)c1ccc(NC(=O)CSc2nc(C)cc(=O)[nH]2)cc1,17,63*,24,-19,1,2
CCOC(=O)c1sc2nc3c(SCCC#N)cc(C(=O)c4cc(F)ccc4O)cn3c(=O)c2c1C,18,50*,-61,13,-11,5
COc1ccc(CN2CCC(Oc3cc(C(=O)NC4CC4)ccc3OC)CC2)c(O)c1,8,-11,·,-10,-2,-1
COc1cc(C=C2C(=O)c3ccccc3C2=O)ccc1O,8,-4,-17,-2,-3,-2
Cc1ccccc1OCC(=O)OCC(=O)NC1CC1,·,·,·,-2,·,·
O=C(O[C@@H]1OC2COC(=O)c3cc(O)c(O)c(O)c3-c3c(cc(O)c(O)c3O)C(=O)O[C@@H]([C@H]1O)[C@@H]2O)c1cc(O)c(O)c(O)c1,25,-33,-14,-19,4,-67*
CC(=O)n1nc(-c2ccccc2)nc1NCc1cccs1,-1,-6,-4,10,-2,-3
CN(C=[N+](C)C)c1cccc2c1C(=O)c1ccccc1C2=O,0,-11,1,-3,6,-28*
O=[N+]([O-])c1cc(-c2ccc(/C=N/n3cnnc3)o2)ccc1Cl,2,4,·,-3,-11,-40*
COCCNC(=O)CCCCCNS(=O)(=O)c1ccc(C)cc1,2,-3,-10,15,9,0
CCOC1(OCC)N=C(N)C2(C#N)C(c3ccc(NC(C)=O)cc3)C12C#N (stereo unspecified),0,-20,-1,-13,-5,-27*

# Bioassay records from PubChem.
